In ChEMBL document CHEMBL1143671, “Antibacterial nicotinamide adenine dinucleotide synthetase inhibitors: amide- and ether-linked tethered dimers with alpha-amino acid end groups” (J Med Chem, 2007):
≈ marks a conversion by molar mass, not a printed value. Calls of active or inactive are those of the source. The calls are words filed in the database; no cut-off is given here.

Legend:
Bacillus subtilis [1] = assay: Antibacterial activity against Bacillus subtilis ATCC 14289; format: functional
How it was run: (§1)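 Broth tube dilution MIC. Bacteria subcultured from stock onto agar and grown overnight at 37 ± 2 °C in ambient air. Overnight cultures went into broth adjusted to about 5 × 10⁸ CFU/mL. Inhibitor started at 50 µg/mL with doubling dilutions over 10 tubes in duplicate. Each tube received 0.01 mL of challenge broth.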

Staphylococcus aureus [2] = assay: Antibacterial activity against methicillin-resistant Staphylococcus aureus ATCC 33591; format: functional
How it was run: as §1, with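 “MIC, performed by a contract lab.” for “MIC.”, “Bacteria were” for “Bacteria”, “in” for “with”, “dilutions,” for “dilutions over”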

[3] = Inhibition of Bacillus subtilis NAD synthetase by fluorescence based assay
How it was run: (§2)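 B. subtilis NAD synthetase, overexpressed and purified, 2.0 µg/mL. Coupled to yeast ADH (40 µg/mL) with 1% EtOH at pH 8.5: 58.5 mM HEPPS, 18.5 mM NH4Cl, 19.5 mM KCl, 9.75 mM MgCl2, 0.1 mM NaAD, 2.5% DMSO. No BOG; 0–0.01% Triton X-100. Started with 0.2 mM ATP. NADH read by fluorescence. Triplicate points; IC50 averaged over two experiments.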

Staphylococcus aureus [4] = assay: Antibacterial activity against Staphylococcus aureus ATCC 29213; format: functional; how it was run: as §1
Pseudomonas aeruginosa = assay: Antibacterial activity against Pseudomonas aeruginosa ATCC 27853; format: functional; how it was run: as §1
Bacillus subtilis [5] = assay: (§3) Inhibition of Bacillus subtilis NAD synthetase in presence of 0.001% Triton X-100 by fluorescence based assay; how it was run: as §2
Bacillus subtilis [6] = assay: (§4) Inhibition of Bacillus subtilis NAD synthetase in presence of 0.01% Triton X-100 by fluorescence based assay; how it was run: as §2
[7] = Inhibition of yeast alcohol dehydrogenase by fluorescence based assay; set-up: species or system Saccharomyces cerevisiae
How it was run: (§5)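 Yeast ADH 2.5 µg/mL in 60 mM HEPPS pH 8.5 with 0.5 mM NH4Cl, 20 mM KCl, 10 mM MgCl2, 60 mM ethanol, 2.5% DMSO and 0–0.01% Triton X-100. Started with 0.75 mM β-NAD and stopped with 1.2 M guanidine·HCl after 2 min. NADH fluorescence read at 355 nm excitation / 460 nm emission, pre-NAD blank subtracted. Triplicate points; IC50 averaged over two experiments.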

Saccharomyces cerevisiae [8] = assay: (§6) Inhibition of yeast alcohol dehydrogenase in presence of 0.001% Triton X-100 by fluorescence based assay; how it was run: as §5
Saccharomyces cerevisiae [9] = assay: (§7) Inhibition of yeast alcohol dehydrogenase in presence of 0.01% Triton X-100 by fluorescence based assay; how it was run: as §5
[10] = as §3; how it was run: as §2
[11] = as §4; how it was run: as §2
[12] = as §6; set-up: species or system Saccharomyces cerevisiae; how it was run: as §5
[13] = as §7; set-up: species or system Saccharomyces cerevisiae; how it was run: as §5

| SMILES | MIC (Bacillus subtilis [1]) [µM] | MIC (Staphylococcus aureus [2]) [µM] | IC50 [3] [µM] | MIC (Staphylococcus aureus [4]) [µM] | other results |
| --- | --- | --- | --- | --- | --- |
| N=C(N)N[C@H](COCCCCCCCCOc1ccc(OCc2ccccc2)cc1)Cc1ccccc1 | 3.13 (≈ 1.58 µg/mL) | 0.78 (≈ 0.393 µg/mL) | 11 |  |  |
| CC1(C)S[C@@H]2[C@H](NC(=O)[C@H](N)c3ccccc3)C(=O)N2[C@H]1C(=O)O [AMPICILLIN] | 0.2 (≈ 0.0699 µg/mL) | > 50 |  |  |  |
| CO[C@H]1/C=C/O[C@@]2(C)Oc3c(C)c(O)c4c(O)c(c(/C=N/N5CCN(C)CC5)c(O)c4c3C2=O)NC(=O)/C(C)=C\C=C\[C@H](C)[C@H](O)[C@@H](C)[C@@H](O)[C@@H](C)[C@H](OC(C)=O)[C@@H]1C [RIFAMPIN] | 1.5 (≈ 1.23 µg/mL) |  |  |  |  |
| COc1cccc(OC)c1C(=O)N[C@@H]1C(=O)N2[C@@H]1SC(C)(C)[C@@H]2C(=O)O [METHICILLIN] |  | 32 (≈ 12.2 µg/mL) |  | 1 (≈ 0.38 µg/mL) |  |
| C[N+](C)(C)[C@H](COCCCCCCCCOc1ccc(OCc2ccccc2)cc1)Cc1ccccc1 | 0.39 | 1.56 | 21 | 0.78 | MIC (Pseudomonas aeruginosa): > 50 µM |
| C[N+](C)(C)[C@@H](Cc1c[nH]c2ccccc12)C(=O)OCCCCCCCCOc1ccc(OCc2ccccc2)cc1 |  |  | 19 |  |  |
| N=C(N)N[C@@H](Cc1ccccc1)C(=O)NCCCCCCCCOc1ccc(OCc2ccccc2)cc1 | 3.13 (≈ 1.62 µg/mL) | 1.56 (≈ 0.806 µg/mL) | 12 |  |  |
| O=C(O)c1cn(C2CC2)c2cc(N3CCNCC3)c(F)cc2c1=O [CIPROFLOXACIN] | 0.5 (≈ 0.166 µg/mL) | 0.5 (≈ 0.166 µg/mL) |  |  |  |
| N=C(N)N[C@H](C(=O)NCCCCCCCCOc1ccc(OCc2ccccc2)cc1)c1ccccc1 | 1.56 (≈ 0.784 µg/mL) | 1.56 (≈ 0.784 µg/mL) | 19 |  |  |
| C[N+](C)(C)[C@H](C(=O)NCCCCCCCCOc1ccc(OCc2ccccc2)cc1)c1ccccc1 | 1.56 | 1.56 | 45 |  |  |
| Clc1ccccc1C(c1ccccc1)(c1ccccc1)n1ccnc1 [CLOTRIMAZOLE] |  |  | > 1500 |  | Activity (Bacillus subtilis [5]): inactive; Activity (Bacillus subtilis [6]): inactive; IC50 [7]: 96.5 µM; Activity (Saccharomyces cerevisiae [8]): inactive; Activity (Saccharomyces cerevisiae [9]): inactive |
| C[N+](C)(C)[C@@H](Cc1ccccc1)C(=O)NCCCCCCCCOc1ccc(OCc2ccccc2)cc1 | 0.39 | 0.78 | 40 | 0.78 | MIC (Pseudomonas aeruginosa): > 50 µM; IC50 [10]: 27.8 µM; IC50 [11]: 104 µM; IC50 [7]: > 1500 µM; IC50 [12]: > 1500 µM; IC50 [13]: > 1500 µM |
| C[N+](C)(C)c1ccc(CC(=O)OCCCCCCCCOc2ccc(OCc3ccccc3)cc2)cc1 | 2 | 6.2 | 41 | 9.4 | MIC (Pseudomonas aeruginosa): > 50 µM |
| C[C@H]1c2cccc(O)c2C(=O)C2=C(O)[C@]3(O)C(=O)C(C(N)=O)=C(O)[C@@H](N(C)C)[C@@H]3[C@@H](O)[C@@H]21 [DOXYCYCLINE] | 1.56 (≈ 0.693 µg/mL) | > 30 |  | 1.56 (≈ 0.693 µg/mL) |  |
| C[N+](C)(C)[C@H](COCCCCCCCCOc1ccc(OCc2ccccc2)cc1)c1ccccc1 | 0.78 | 3.13 | 38 |  |  |
| C[N+](C)(C)[C@@H](Cc1ccc(O)cc1)C(=O)OCCCCCCCCOc1ccc(OCc2ccccc2)cc1 | 1.56 | 3.13 | 53 |  |  |
| C[N+](C)(C)[C@@H](Cc1ccccc1)C(=O)OCCCCCCCCOc1ccc(OCc2ccccc2)cc1 | 0.78 | 0.78 | 22 | 0.78 | MIC (Pseudomonas aeruginosa): > 50 µM; IC50 [10]: 16.5 µM; IC50 [11]: 37 µM; IC50 [7]: 27 µM; IC50 [12]: 69 µM; IC50 [13]: 266 µM |
| N=C(N)N[C@H](COCCCCCCCCOc1ccc(OCc2ccccc2)cc1)c1ccccc1 | 3.13 (≈ 1.53 µg/mL) | 0.78 (≈ 0.382 µg/mL) | 11 |  |  |
